Results on two molecules are retold here after ChEMBL document CHEMBL1240374, “Selection of mutations to detect multidrug-resistant Mycobacterium tuberculosis strains in Shanghai, China” (2010).

Format in all cases: functional
In test [1] the test system is Mycobacterium tuberculosis. The test can be described thus: Antibacterial activity against drug resistant Mycobacterium tuberculosis containing phenotypic rpoB534 mutation assessed as cumulative microbial sensitivity by phenotypic drug susceptibility testing. In outline: (§1)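 Phenotypic DST on clinical M. tuberculosis isolates by the egg-based Löwenstein-Jensen proportion method. Species was confirmed by biochemical tests and PCR. Mutations were found by sequencing. Each mutation is reported as a number and as a percentage of the isolates screened.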

The subject of test [2] is Mycobacterium tuberculosis. The test can be described thus: Antibacterial activity against drug resistant Mycobacterium tuberculosis containing phenotypic rpoB518 mutation assessed as cumulative microbial sensitivity by phenotypic drug susceptibility testing. In short, it runs like this: as §1
Test [3] deals with Mycobacterium tuberculosis. As to the kind of experiment: Antibacterial activity against drug resistant Mycobacterium tuberculosis containing phenotypic rpoB519 mutation assessed as cumulative microbial sensitivity by phenotypic drug susceptibility testing. In outline: as §1
The test system of test [4] is Mycobacterium tuberculosis. As to the kind of experiment: Antibacterial activity against drug resistant Mycobacterium tuberculosis containing phenotypic rpoB529 mutation assessed as cumulative microbial sensitivity by phenotypic drug susceptibility testing. In short, it runs like this:
as §1

The subject of test [5] is Mycobacterium tuberculosis. As to the kind of experiment: Antibacterial activity against drug resistant Mycobacterium tuberculosis containing phenotypic rpoB531 mutation assessed as cumulative microbial sensitivity by phenotypic drug susceptibility testing. In outline: as §1
Test [6] relates to Mycobacterium tuberculosis. The test can be described thus: Antibacterial activity against drug resistant Mycobacterium tuberculosis containing phenotypic rpoB513 mutation assessed as cumulative microbial sensitivity by phenotypic drug susceptibility testing. In short, it runs like this: as §1
Test [7] deals with Mycobacterium tuberculosis. The test can be described thus: Antibacterial activity against drug resistant Mycobacterium tuberculosis containing phenotypic rpoB511 mutation assessed as cumulative microbial sensitivity by phenotypic drug susceptibility testing. In short, it runs like this: as §1
For test [8], the system named is Mycobacterium tuberculosis. As to the kind of experiment: Antibacterial activity against drug resistant Mycobacterium tuberculosis containing phenotypic rpoB526 mutation assessed as cumulative microbial sensitivity by phenotypic drug susceptibility testing. In outline:
as §1

In test [9] the test system is Mycobacterium tuberculosis. As to the kind of experiment: Antibacterial activity against drug resistant Mycobacterium tuberculosis containing phenotypic rpoB522 mutation assessed as cumulative microbial sensitivity by phenotypic drug susceptibility testing. In outline:
as §1

The subject of test [10] is Mycobacterium tuberculosis. As to the kind of experiment: Antibacterial activity against drug resistant Mycobacterium tuberculosis containing phenotypic rpoB533 mutation assessed as cumulative microbial sensitivity by phenotypic drug susceptibility testing. In outline: as §1
The subject of test [11] is Mycobacterium tuberculosis. As to the kind of experiment: Antibacterial activity against Mycobacterium tuberculosis containing phenotypic embB306 mutation assessed as microbial sensitivity by phenotypic drug susceptibility testing. In short, it runs like this: as §1
The test system of test [12] is Mycobacterium tuberculosis. As to the kind of experiment: Antibacterial activity against drug resistant Mycobacterium tuberculosis containing phenotypic rpoB515 mutation assessed as cumulative microbial sensitivity by phenotypic drug susceptibility testing. In short, it runs like this: as §1
Test [13] concerns Mycobacterium tuberculosis. The test can be described thus: Antibacterial activity against drug resistant Mycobacterium tuberculosis containing phenotypic rpoB516 mutation assessed as cumulative microbial sensitivity by phenotypic drug susceptibility testing. In outline: as §1
The subject of test [14] is Mycobacterium tuberculosis. As to the kind of experiment: Antibacterial activity against Mycobacterium tuberculosis containing phenotypic rpoB531,rpoB526,rpo533 mutation assessed as microbial sensitivity by phenotypic drug susceptibility testing. In outline: as §1
The test system of test [15] is Mycobacterium tuberculosis. As to the kind of experiment: Antibacterial activity against drug resistant Mycobacterium tuberculosis containing phenotypic katG322 mutation assessed as cumulative microbial sensitivity by phenotypic drug susceptibility testing. In outline: as §1
For test [16], the system named is Mycobacterium tuberculosis. As to the kind of experiment: Antibacterial activity against Mycobacterium tuberculosis containing phenotypic rpoB513,katG315,inhA-15,ahpC-10,ahpC-6 mutation assessed as microbial sensitivity by phenotypic drug susceptibility testing. In outline: as §1
The subject of test [17] is Mycobacterium tuberculosis. The test can be described thus: Antibacterial activity against drug resistant Mycobacterium tuberculosis containing phenotypic inhA-8 mutation assessed as cumulative microbial sensitivity by phenotypic drug susceptibility testing. In outline:
as §1

Test [18] relates to Mycobacterium tuberculosis. The test can be described thus: Antibacterial activity against drug resistant Mycobacterium tuberculosis containing phenotypic inhA25 mutation assessed as cumulative microbial sensitivity by phenotypic drug susceptibility testing. In outline: as §1
Test [19] deals with Mycobacterium tuberculosis. The test can be described thus: Antibacterial activity against drug resistant Mycobacterium tuberculosis containing phenotypic katG315 mutation assessed as cumulative microbial sensitivity by phenotypic drug susceptibility testing. In short, it runs like this:
as §1

In test [20] the test system is Mycobacterium tuberculosis. The test can be described thus: Antibacterial activity against drug resistant Mycobacterium tuberculosis containing phenotypic ahpC-9 mutation assessed as cumulative microbial sensitivity by phenotypic drug susceptibility testing. In short, it runs like this:
as §1

The test system of test [21] is Mycobacterium tuberculosis. As to the kind of experiment: Antibacterial activity against drug resistant Mycobacterium tuberculosis containing phenotypic katG299 mutation assessed as cumulative microbial sensitivity by phenotypic drug susceptibility testing. In outline:
as §1

Test [22] concerns Mycobacterium tuberculosis. The test can be described thus: Antibacterial activity against drug resistant Mycobacterium tuberculosis containing phenotypic ahpC-6 mutation assessed as cumulative microbial sensitivity by phenotypic drug susceptibility testing. In short, it runs like this: as §1
Test [23] deals with Mycobacterium tuberculosis. The test can be described thus: Antibacterial activity against drug resistant Mycobacterium tuberculosis containing phenotypic inhA-15 mutation assessed as cumulative microbial sensitivity by phenotypic drug susceptibility testing. In outline:
as §1

Test [24] concerns Mycobacterium tuberculosis. As to the kind of experiment: Antibacterial activity against drug resistant Mycobacterium tuberculosis containing phenotypic ahpC-12 mutation assessed as cumulative microbial sensitivity by phenotypic drug susceptibility testing. In short, it runs like this:
as §1

Test [25] deals with Mycobacterium tuberculosis. As to the kind of experiment: Antibacterial activity against drug resistant Mycobacterium tuberculosis containing phenotypic ahpC-32 mutation assessed as cumulative microbial sensitivity by phenotypic drug susceptibility testing. In short, it runs like this: as §1
Test [26] concerns Mycobacterium tuberculosis. The test can be described thus: Antibacterial activity against drug resistant Mycobacterium tuberculosis containing phenotypic ahpC-15 mutation assessed as cumulative microbial sensitivity by phenotypic drug susceptibility testing. In outline: as §1
In test [27] the test system is Mycobacterium tuberculosis. As to the kind of experiment: Antibacterial activity against drug resistant Mycobacterium tuberculosis containing phenotypic katG295 mutation assessed as cumulative microbial sensitivity by phenotypic drug susceptibility testing. In short, it runs like this:
as §1

In test [28] the test system is Mycobacterium tuberculosis. The test can be described thus: Antibacterial activity against drug resistant Mycobacterium tuberculosis containing phenotypic ahpC-10 mutation assessed as cumulative microbial sensitivity by phenotypic drug susceptibility testing. In outline:
as §1

The subject of test [29] is Mycobacterium tuberculosis. As to the kind of experiment: Antibacterial activity against drug resistant Mycobacterium tuberculosis containing phenotypic ahpC-39 mutation assessed as cumulative microbial sensitivity by phenotypic drug susceptibility testing. In short, it runs like this: as §1

Turning to `CO[C@H]1/C=C/O[C@@]2(C)Oc3c(C)c(O)c4c(O)c(c(/C=N/N5CCN(C)CC5)c(O)c4c3C2=O)NC(=O)/C(C)=C\C=C\[C@H](C)[C@H](O)[C@@H](C)[C@@H](O)[C@@H](C)[C@H](OC(C)=O)[C@@H]1C` [RIFAMPIN], the Activity in test [1] was 95.9%; in test [2], 95.9%; in [3], 96.3%; in test [4], 95.9%; in [5], 61.2%; in test [6], 93.8%. The Activity is 94.2% in test [7]; 79.8% in [8]; 95.9% in test [9]; 90.9% in [10]; 93.8% in [11]; 95.9% in test [12]. Besides, the Activity was 87.2% in test [13] and 93.8% in test [14].
As for `NNC(=O)c1ccncc1` [ISONIAZID], the Activity in test [15] was found to be 89.3%; in test [16], 85.5%; in test [17], 86.4%; in test [18], 87.6%; in [19] it was 72.7%; in test [20], 87.6%. In addition, the Activity in test [21] is given as 88.8%; in test [22] it was 83.1%; in test [23], 78.5%; in test [24] it was 85.5%; in test [25], 88%; in test [26] it was 88.4%. The Activity in test [27] was found to be 88.8%; in [28], 80.6%; in test [11] it was 89.3%; in test [29] it was 86.4%.
